“And” between values parts separate entries of the source, which are not always exact repeats. Identical values can stand only once.
Tests used:
[1] = Drug related lethality is percent animals in treated groups dying prior to first tumor related death in untreated groups measured in BDF1 mice after ip administration at 400 mg/kg dose days 3 after tumor challenge; conditions: BDF1, mus sp., in vivo
[2] = Drug related lethality is percent animals in treated groups dying prior to first tumor related death in untreated groups measured in BDF1 mice after ip administration at 300 mg/kg dose days 3 after tumor challenge; conditions: BDF1, mus sp., in vivo
[3] = Drug related lethality is percent animals in treated groups dying prior to first tumor related death in untreated groups measured in BDF1 mice after iv administration at 10 mg/kg dose 3 days after tumor challenge; format: toxicity, organism-based; parameters: dose 10 mg/kg, route intravenous; conditions: BDF1, mus sp., in vivo, read-out: Lethality
[4] = Drug related lethality is percent animals in treated groups dying prior to first tumor related death in untreated groups measured in BDF1 mice after iv administration at 15 mg/kg dose 3 days after tumor challenge; format: toxicity, organism-based; parameters: dose 15 mg/kg, route intravenous; conditions: BDF1, mus sp., in vivo, read-out: Lethality
[5] = Drug related lethality is percent animals in treated groups dying prior to first tumor related death in untreated groups measured in BDF1 mice after iv administration at 18 mg/kg dose 3 days after tumor challenge; format: toxicity, organism-based; parameters: dose 18 mg/kg, route intravenous; conditions: BDF1, mus sp., in vivo, read-out: Lethality
[6] = Drug related lethality is percent animals in treated groups dying prior to first tumor related death in untreated groups measured in BDF1 mice after iv administration at 2.5 mg/kg dose 3 days after tumor challenge; format: toxicity, organism-based; parameters: dose 2.5 mg/kg, route intravenous; conditions: BDF1, mus sp., in vivo, read-out: Lethality
Mus sp. [7] = experiment: In vivo activity against 3LL metastasis in BDF1 mice after iv administration at 10 mg/kg dose, dosing on days 3 after tumor challenge; format: functional
Mus sp. [8] = experiment: In vivo activity against 3LL metastasis in BDF1 mice after iv administration at 18 mg/kg dose, dosing on days 3 after tumor challenge; format: functional
[9] = Drug related lethality is percent animals in treated groups dying prior to first tumor related death in untreated groups measured in BDF1 mice after iv administration at 20 mg/kg dose 3 days after tumor challenge; format: toxicity, organism-based; parameters: dose 20 mg/kg, route intravenous; conditions: BDF1, mus sp., in vivo, read-out: Lethality
[10] = Drug related lethality is percent animals in treated groups dying prior to first tumor related death in untreated groups measured in BDF1 mice after iv administration at 25 mg/kg dose 3 days after tumor challenge; format: toxicity, organism-based; parameters: dose 25 mg/kg, route intravenous; conditions: BDF1, mus sp., in vivo, read-out: Lethality
[11] = Drug related lethality is percent animals in treated groups dying prior to first tumor related death in untreated groups measured in BDF1 mice after iv administration at 30 mg/kg dose 3 days after tumor challenge; format: toxicity, organism-based; parameters: dose 30 mg/kg, route intravenous; conditions: BDF1, mus sp., in vivo, read-out: Lethality
[12] = Drug related lethality is percent animals in treated groups dying prior to first tumor related death in untreated groups measured in BDF1 mice after iv administration at 5 mg/kg dose 3 days after tumor challenge; format: toxicity, organism-based; parameters: dose 5 mg/kg, route intravenous; conditions: BDF1, mus sp., in vivo, read-out: Lethality
Mus sp. [13] = experiment: In vivo activity measured against 3LL metastasis in BDF1 mice after iv administration at 15 mg/kg dose, dosing on days 3 after tumor challenge; format: functional
Mus sp. [14] = experiment: In vivo activity measured against 3LL metastasis in BDF1 mice after iv administration at 2.5 mg/kg dose, dosing on days 3 after tumor challenge; format: functional
Mus sp. [15] = experiment: In vivo activity measured against 3LL metastasis in BDF1 mice after iv administration at 20 mg/kg dose, dosing on days 3 after tumor challenge; format: functional
Mus sp. [16] = experiment: In vivo activity measured against 3LL metastasis in BDF1 mice after iv administration at 25 mg/kg dose, dosing on days 3 after tumor challenge; format: functional
Mus sp. [17] = experiment: In vivo activity measured against 3LL metastasis in BDF1 mice after iv administration at 5 mg/kg dose, dosing on days 3 after tumor challenge; format: functional
[18] = Drug related lethality is percent animals in treated groups dying prior to first tumor related death in untreated groups measured in BDF1 mice after ip administration at 6.25 mg/kg dose; format: toxicity, organism-based; parameters: dose 6.25 mg/kg, route intraperitoneal; conditions: BDF1, mus sp., in vivo, read-out: Lethality
Outline: (§1)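 Female BDF1 mice (18–20 g) were implanted in the lateral tail vein with 6×10^5 log-phase 3LL cells in 0.20 mL RPMI 1640 and then randomized, seven per group. Drug was dissolved in DMSO (20% of final volume) and diluted with sterile saline to a fine suspension. Mice received 200 μL ip daily from day 2 to day 9 (8 treatments) and were monitored daily. Lethality counted deaths before the first tumor-related control death.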

[19] = Drug related lethality is percent animals in treated groups dying prior to first tumor related death in untreated groups measured in BDF1 mice after po administration at 400 mg/kg dose; format: toxicity, organism-based; parameters: dose 400 mg/kg, route oral; conditions: BDF1, mus sp., in vivo, read-out: Lethality
Outline: (§2)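 Female BDF1 mice (18–20 g) were implanted in the tail vein with 6×10^5 3LL cells in 0.20 mL RPMI 1640, seven per group. Drug was dissolved in DMSO (20% final) and diluted with saline to a fine suspension. Mice were dosed orally, 200 μL, from day 2 to day 9 (8 treatments). Lethality is the percentage of treated mice dying before the first tumor-related death among untreated controls.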

[20] = Drug related lethality is percent animals in treated groups dying prior to first tumor related death in untreated groups measured in BDF1 mice after po administration at 50 mg/kg dose; format: toxicity, organism-based; parameters: dose 50 mg/kg, route oral; conditions: BDF1, mus sp., in vivo, read-out: Lethality; outline: as §2
Mus sp. [21] = experiment: In vivo activity measured against 3LL metastasis in BDF1 mice after ip administration at 100 mg/kg dose, dosing on days 2-8 after tumor challenge; format: functional; conditions: route intraperitoneal
Outline: (§3)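 Female BDF1 mice (18–20 g) given 6×10^5 log-phase 3LL cells iv via tail vein in 0.20 mL RPMI 1640, randomized, 7 per group. Drug freshly dissolved in DMSO (20% of final volume) and diluted with sterile saline to a fine suspension. Dosed 200 μL ip or po, 8 treatments from day 2. Survival monitored daily. %T/C = MST treated/MST control × 100, given as mean (s.e.) over repeat experiments.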

Mus sp. [22] = experiment: In vivo activity measured against 3LL metastasis in BDF1 mice after ip administration at 12.5 mg/kg dose, dosing on days 2-8 after tumor challenge; format: functional; conditions: route intraperitoneal; outline: as §3
Mus sp. [23] = experiment: In vivo activity measured against 3LL metastasis in BDF1 mice after ip administration at 200 mg/kg dose, dosing on days 2-8 after tumor challenge; format: functional; conditions: route intraperitoneal; outline: as §3
Mus sp. [24] = experiment: In vivo activity measured against 3LL metastasis in BDF1 mice after ip administration at 25 mg/kg dose, dosing on days 2-8 after tumor challenge; format: functional; conditions: route intraperitoneal; outline: as §3
[25] = Drug related lethality is percent animals in treated groups dying prior to first tumor related death in untreated groups measured in BDF1 mice after ip administration at 400 mg/kg dose; format: toxicity, organism-based; parameters: dose 400 mg/kg, route intraperitoneal; conditions: BDF1, mus sp., in vivo, read-out: Lethality; outline: as §1
Mus sp. [26] = experiment: In vivo activity measured against 3LL metastasis in BDF1 mice after ip administration at 50 mg/kg dose, dosing on days 2-8 after tumor challenge; format: functional; conditions: route intraperitoneal; outline: as §3
Mus sp. [27] = experiment: In vivo activity measured against 3LL metastasis in BDF1 mice after ip administration at 6.25 mg/kg dose, dosing on days 2-8 after tumor challenge; format: functional; conditions: route intraperitoneal; outline: as §3
Mus sp. [28] = experiment: In vivo activity measured against 3LL metastasis in BDF1 mice after po administration at 200 mg/kg dose, dosing on days 2-8 after tumor challenge; format: functional; outline: as §3
Mus sp. [29] = experiment: In vivo activity measured against 3LL metastasis in BDF1 mice after po administration at 25 mg/kg dose, dosing on days 2-8 after tumor challenge; format: functional; outline: as §3
[30] = Drug related lethality is percent animals in treated groups dying prior to first tumor related death in untreated groups measured in BDF1 mice after po administration at 100 mg/kg dose; format: toxicity, organism-based; parameters: dose 100 mg/kg, route oral; conditions: BDF1, mus sp., in vivo, read-out: Lethality; outline: as §2
[31] = Drug related lethality is percent animals in treated groups dying prior to first tumor related death in untreated groups measured in BDF1 mice after po administration at 12.5 mg/kg dose; format: toxicity, organism-based; parameters: dose 12.5 mg/kg, route oral; conditions: BDF1, mus sp., in vivo, read-out: Lethality; outline: as §2
[32] = Drug related lethality is percent animals in treated groups dying prior to first tumor related death in untreated groups measured in BDF1 mice after po administration at 200 mg/kg dose; format: toxicity, organism-based; parameters: dose 200 mg/kg, route oral; conditions: BDF1, mus sp., in vivo, read-out: Lethality; outline: as §2
[33] = Drug related lethality is percent animals in treated groups dying prior to first tumor related death in untreated groups measured in BDF1 mice after po administration at 25 mg/kg dose; format: toxicity, organism-based; parameters: dose 25 mg/kg, route oral; conditions: BDF1, mus sp., in vivo, read-out: Lethality; outline: as §2
[34] = Drug related lethality is percent animals in treated groups dying prior to first tumor related death in untreated groups measured in BDF1 mice after ip administration at 100 mg/kg dose; format: toxicity, organism-based; parameters: dose 100 mg/kg, route intraperitoneal; conditions: BDF1, mus sp., in vivo, read-out: Lethality; outline: as §1
[35] = Drug related lethality is percent animals in treated groups dying prior to first tumor related death in untreated groups measured in BDF1 mice after ip administration at 12.5 mg/kg dose; format: toxicity, organism-based; parameters: dose 12.5 mg/kg, route intraperitoneal; conditions: BDF1, mus sp., in vivo, read-out: Lethality; outline: as §1
[36] = Drug related lethality is percent animals in treated groups dying prior to first tumor related death in untreated groups measured in BDF1 mice after ip administration at 200 mg/kg dose; format: toxicity, organism-based; parameters: dose 200 mg/kg, route intraperitoneal; conditions: BDF1, mus sp., in vivo, read-out: Lethality; outline: as §1
[37] = Drug related lethality is percent animals in treated groups dying prior to first tumor related death in untreated groups measured in BDF1 mice after ip administration at 25 mg/kg dose; format: toxicity, organism-based; parameters: dose 25 mg/kg, route intraperitoneal; conditions: BDF1, mus sp., in vivo, read-out: Lethality; outline: as §1
Mus sp. [38] = experiment: In vivo activity measured against 3LL metastasis in BDF1 mice after po administration at 50 mg/kg dose, dosing on days 2-8 after tumor challenge; format: functional; outline: as §3
Mus sp. [39] = experiment: In vivo activity was measured against 3LL metastasis in BDF1 mice after po administration at 100 mg/kg dose, dosing on days 2-8 after tumor challenge; format: functional; outline: as §3
[40] = Drug related lethality is percent animals in treated groups dying prior to first tumor related death in untreated groups measured in BDF1 mice after ip administration at 50 mg/kg dose; format: toxicity, organism-based; parameters: dose 50 mg/kg, route intraperitoneal; conditions: BDF1, mus sp., in vivo, read-out: Lethality; outline: as §1

`O=P1(N(CCCl)CCCl)NCCCO1` (stereo not given) [CYCLOPHOSPHAMIDE ANHYDROUS] showed a mortality [1] of 14% and a mortality [2] of 0%.

With `COc1cccc2c1C(=O)c1c(O)c3c(c(O)c1C2=O)C[C@@](O)(C(=O)CO)C[C@@H]3O[C@H]1C[C@H](N)[C@H](O)[C@H](C)O1` [DOXORUBICIN] the mortality at 72 h [3] was 0%, the mortality at 72 h [4] was 21% and the mortality at 72 h [5] was 0%. For the same compound, the mortality at 72 h [6] was 0%, the T/C (Mus sp. [7]) was 137% and the T/C (Mus sp. [8]) was 191%. For the same compound, the mortality at 72 h [9] was 15%, the mortality at 72 h [10] was 72% and the mortality at 72 h [11] was 100%. The mortality at 72 h [12] was 0%, the T/C (Mus sp. [13]) was 215% and the T/C (Mus sp. [14]) was 120%. The T/C (Mus sp. [15]) was 189%, the T/C (Mus sp. [16]) was 197% and the T/C (Mus sp. [17]) was 115%.

Compound `N=C(N)Nc1nc(C(=O)Nc2nc3cc(F)ccc3s2)cs1` has a mortality [18] of 0%, a mortality [19] of 45.7% and a mortality [20] of 2%. It also gave a T/C (Mus sp. [21]) of 160.7%, a T/C (Mus sp. [22]) of 149.3% and a T/C (Mus sp. [23]) of 179.7%. It also gave a T/C (Mus sp. [24]) of 153.8%, a mortality [25] of 42.9% and a T/C (Mus sp. [26]) of 153%. The T/C (Mus sp. [27]) was 112.7%, the T/C (Mus sp. [28]) was 119% and 150.3% and the T/C (Mus sp. [29]) was 127%. It also gave a mortality [30] of 5.7%, a mortality [31] of 0% and a mortality [32] of 22.7%. It also gave a mortality [33] of 1.78%, a mortality [34] of 0% and a mortality [35] of 0%. It also gave a mortality [36] of 14.3%, a mortality [37] of 0% and a T/C (Mus sp. [38]) of 140.4%. The T/C (Mus sp. [39]) was 157.7% and the mortality [40] was 0.43%.

From ChEMBL document CHEMBL1125643, “N-(5-fluorobenzothiazol-2-yl)-2-guanidinothiazole-4-carboxamide. A novel, systemically active antitumor agent effective against 3LL Lewis lung carcinoma” (J Med Chem, 1991)
